From ChEMBL document CHEMBL4190234, “Design, synthesis and anticancer activity of new monastrol analogues bearing 1,3,4-oxadiazole moiety” (Eur J Med Chem, 2017)

Key:
Assay type in all cases: functional
SK-MEL-5 = assay: Growth inhibition of human SK-MEL-5 cells at 10 uM incubated for 48 hrs by sulforhodamine B assay relative to control; details: SK-MEL-5, 48 h, read-out: GI
Outline: (§1)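 NCI single-dose screen: cells grown in RPMI 1640 with 5% FBS and 2 mM L-glutamine, plated at 5,000–40,000 cells/well and preincubated 24 h at 37 °C, 5% CO2. Compounds taken from DMSO stock and tested at final 10 µM for 48 h. Cells fixed with TCA, stained with 0.4% SRB, absorbance read at 515 nm. Percentage growth calculated against untreated controls; controls held DMSO at the same dilution.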

M14 = assay: Growth inhibition of human M14 cells at 10 uM incubated for 48 hrs by sulforhodamine B assay relative to control; details: M14, 48 h, read-out: GI
Outline: (§2)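 Single-dose screen at 10 μM final: cells in RPMI 1640, 5% FBS, 2 mM L-glutamine, plated 5,000–40,000/well, preincubated 24 h at 37°C, 5% CO2; drug 48 h; adherent cells fixed with 10% TCA, suspension cells with 16% TCA; SRB stain, absorbance 515 nm; percentage growth versus untreated control, with time-zero plates.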

OVCAR-8 = assay: Growth inhibition of human OVCAR8 cells at 10 uM incubated for 48 hrs by sulforhodamine B assay relative to control; details: OVCAR-8, 48 h, read-out: GI; outline: as §2
SK-MEL-2 = assay: Growth inhibition of human SK-MEL-2 cells at 10 uM incubated for 48 hrs by sulforhodamine B assay relative to control; details: SK-MEL-2, 48 h, read-out: GI; outline: as §1
UACC-62 = assay: Growth inhibition of human UACC62 cells at 10 uM incubated for 48 hrs by sulforhodamine B assay relative to control; details: UACC-62, 48 h, read-out: GI; outline: as §1
SK-MEL-28 = assay: Growth inhibition of human SK-MEL-28 cells at 10 uM incubated for 48 hrs by sulforhodamine B assay relative to control; details: SK-MEL-28, 48 h, read-out: GI; outline: as §1
SF-295 = assay: Growth inhibition of human SF295 cells at 10 uM incubated for 48 hrs by sulforhodamine B assay relative to control; details: SF-295, 48 h, read-out: GI; outline: as §1
SNB-19 = assay: Growth inhibition of human SNB19 cells at 10 uM incubated for 48 hrs by sulforhodamine B assay relative to control; details: SNB-19, 48 h, read-out: GI; outline: as §1
MDA-MB-231 = assay: Growth inhibition of human MDA-MB-231 cells at 10 uM incubated for 48 hrs by sulforhodamine B assay relative to control; details: MDA-MB-231, 48 h, read-out: GI; outline: as §2
CCRF-CEM = assay: Growth inhibition of human CCRF-CEM cells at 10 uM incubated for 48 hrs by sulforhodamine B assay relative to control; details: read-out: GI; outline: as §2
ACHN = assay: Growth inhibition of human ACHN cells at 10 uM incubated for 48 hrs by sulforhodamine B assay relative to control; details: read-out: GI; outline: as §2
RPMI-8226 = assay: Growth inhibition of human RPMI8226 cells at 10 uM incubated for 48 hrs by sulforhodamine B assay relative to control; details: RPMI-8226, 48 h, read-out: GI; outline: as §2
IGROV-1 = assay: Growth inhibition of human IGROV1 cells at 10 uM incubated for 48 hrs by sulforhodamine B assay relative to control; details: IGROV-1, 48 h, read-out: GI; outline: as §2
U-251 = assay: Growth inhibition of human U251 cells at 10 uM incubated for 48 hrs by sulforhodamine B assay relative to control; details: U-251, 48 h, read-out: GI; outline: as §1
HT-29 = assay: Growth inhibition of human HT-29 cells at 10 uM incubated for 48 hrs by sulforhodamine B assay relative to control; details: HT-29, 48 h, read-out: GI; outline: as §2
MCF7 = assay: Growth inhibition of human MCF7 cells at 10 uM incubated for 48 hrs by sulforhodamine B assay relative to control; details: MCF7, 48 h, read-out: GI; outline: as §2
PC-3 = assay: Growth inhibition of human PC3 cells at 10 uM incubated for 48 hrs by sulforhodamine B assay relative to control; details: PC-3, 48 h, read-out: GI; outline: as §2
NCI-H322M = assay: Growth inhibition of human NCI-H322M cells at 10 uM incubated for 48 hrs by sulforhodamine B assay relative to control; details: read-out: GI; outline: as §2
Hs-578T = assay: Growth inhibition of human Hs 578T cells at 10 uM incubated for 48 hrs by sulforhodamine B assay relative to control; details: read-out: GI; outline: as §2
TK-10 = assay: Growth inhibition of human TK10 cells at 10 uM incubated for 48 hrs by sulforhodamine B assay relative to control; details: TK-10, 48 h, read-out: GI; outline: as §1
NCI-H460 = assay: Growth inhibition of human NCI-H460 cells at 10 uM incubated for 48 hrs by sulforhodamine B assay relative to control; details: NCI-H460, 48 h, read-out: GI; outline: as §2
COLO 205 = assay: Growth inhibition of human COLO205 cells at 10 uM incubated for 48 hrs by sulforhodamine B assay relative to control; details: COLO 205, 48 h, read-out: GI; outline: as §2
Malme-3M = assay: Growth inhibition of human MALME-3M cells at 10 uM incubated for 48 hrs by sulforhodamine B assay relative to control; details: read-out: GI; outline: as §2
SW-620 = assay: Growth inhibition of human SW620 cells at 10 uM incubated for 48 hrs by sulforhodamine B assay relative to control; details: SW-620, 48 h, read-out: GI; outline: as §1
SR = assay: Growth inhibition of human SR cells at 10 uM incubated for 48 hrs by sulforhodamine B assay relative to control; details: read-out: GI; outline: as §1
LOX IMVI = assay: Growth inhibition of human LOXIMVI cells at 10 uM incubated for 48 hrs by sulforhodamine B assay relative to control; details: read-out: GI; outline: as §2
K562 = assay: Growth inhibition of human K562 cells at 10 uM incubated for 48 hrs by sulforhodamine B assay relative to control; details: K562, 48 h, read-out: GI; outline: as §2
KM12 = assay: Growth inhibition of human KM12 cells at 10 uM incubated for 48 hrs by sulforhodamine B assay relative to control; details: KM12, 48 h, read-out: GI; outline: as §2
T47D = assay: Growth inhibition of human T47D cells at 10 uM incubated for 48 hrs by sulforhodamine B assay relative to control; details: read-out: GI; outline: as §1
UACC-257 = assay: Growth inhibition of human UACC257 cells at 10 uM incubated for 48 hrs by sulforhodamine B assay relative to control; details: UACC-257, 48 h, read-out: GI; outline: as §1
SF-268 = assay: Growth inhibition of human SF268 cells at 10 uM incubated for 48 hrs by sulforhodamine B assay relative to control; details: SF-268, 48 h, read-out: GI; outline: as §1

Compound | inhibition of growth at 10 µM (SK-MEL-5) | inhibition of growth at 10 µM (M14) | inhibition of growth at 10 µM (OVCAR-8) | inhibition of growth at 10 µM (SK-MEL-2) | inhibition of growth at 10 µM (UACC-62) | inhibition of growth at 10 µM (SK-MEL-28) | inhibition of growth at 10 µM (SF-295) | inhibition of growth at 10 µM (SNB-19) | inhibition of growth at 10 µM (MDA-MB-231) | inhibition of growth at 10 µM (CCRF-CEM) | inhibition of growth at 10 µM (ACHN) | inhibition of growth at 10 µM (RPMI-8226) | inhibition of growth at 10 µM (IGROV-1) | inhibition of growth at 10 µM (U-251) | inhibition of growth at 10 µM (HT-29) | inhibition of growth at 10 µM (MCF7) | inhibition of growth at 10 µM (PC-3) | inhibition of growth at 10 µM (NCI-H322M) | inhibition of growth at 10 µM (Hs-578T) | inhibition of growth at 10 µM (TK-10) | further results
CCOC(=O)C1=C(C)NC(SCc2nnc(-c3ccc(OC)cc3)o2)=NC1c1ccc(F)cc1 (stereo not drawn) | < 10% | < 10% | < 10% | < 10% | < 10% | < 10% | < 10% | 11.4% | < 10% | 15.3% | < 10% | < 10% | < 10% | < 10% | < 10% | < 10% | 12.5% | < 10% | < 10% | < 10% | inhibition of growth at 10 µM (NCI-H460): < 10%; inhibition of growth at 10 µM (COLO 205): < 10%; inhibition of growth at 10 µM (Malme-3M): < 10%; inhibition of growth at 10 µM (SW-620): < 10%; inhibition of growth at 10 µM (SR): 15.9%; inhibition of growth at 10 µM (LOX IMVI): < 10%; inhibition of growth at 10 µM (K562): < 10%; inhibition of growth at 10 µM (KM12): < 10%; inhibition of growth at 10 µM (T47D): 33.3%; inhibition of growth at 10 µM (UACC-257): 11.8%; inhibition of growth at 10 µM (SF-268): < 10%
CCOC(=O)C1=C(C)NC(SCc2nnc(-c3ccc(Cl)cc3)o2)=NC1c1cccc(Cl)c1 (stereo not drawn) | < 10% | 26.2% | 33.7% | 39.9% | 26.6% | < 10% | 25.5% | 10.4% | 18.9% | 38.2% | < 10% | 46.4% | 14.6% | < 10% | 46.4% | 32% | 39.2% | < 10% | < 10% | 30.3% | inhibition of growth at 10 µM (NCI-H460): < 10%; inhibition of growth at 10 µM (COLO 205): 29.6%; inhibition of growth at 10 µM (Malme-3M): < 10%; inhibition of growth at 10 µM (SW-620): < 10%; inhibition of growth at 10 µM (SR): 16.4%; inhibition of growth at 10 µM (LOX IMVI): 17.7%; inhibition of growth at 10 µM (K562): 27.5%; inhibition of growth at 10 µM (KM12): 16%; inhibition of growth at 10 µM (T47D): 69.2%; inhibition of growth at 10 µM (UACC-257): 22.2%; inhibition of growth at 10 µM (SF-268): < 10%
CCOC(=O)C1=C(C)NC(SCc2nnc(-c3ccc(C)cc3)o2)=NC1c1ccc(F)cc1 (stereo not drawn) | 14.5% | < 10% | 17.8% | < 10% | 17.1% | < 10% | 12.1% | 10.1% | 14.7% | 14.1% | 19% | 27.2% | 13.9% | 15.1% | 12.4% | 14% | 26.8% | 10.3% | < 10% | 28.4% | inhibition of growth at 10 µM (NCI-H460): < 10%; inhibition of growth at 10 µM (COLO 205): < 10%; inhibition of growth at 10 µM (Malme-3M): < 10%; inhibition of growth at 10 µM (SW-620): < 10%; inhibition of growth at 10 µM (SR): 26.5%; inhibition of growth at 10 µM (LOX IMVI): < 10%; inhibition of growth at 10 µM (K562): 14.7%; inhibition of growth at 10 µM (KM12): < 10%; inhibition of growth at 10 µM (T47D): 32.6%; inhibition of growth at 10 µM (UACC-257): < 10%; inhibition of growth at 10 µM (SF-268): < 10%
